Activity calls are given as the source filed them. No cut-off for these calls is given here.
Legend:
[1] = molecular target: T1, Transient receptor potential cation channel subfamily V member 1 (Homo sapiens, UniProt Q8NER1); experiment: Antagonist activity at human brain TRPV1 expressed in HEK293T cells assessed as inhibition of heat-induced intracellular Ca2+ influx measured for 42 mins by fluorescence-based assay; type: cell-based, HEK-293T
Outline: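 hTRPV1-HEK293T, Fluo-4 loaded; antagonist pretreated 3 min, plate heated from 40 to 45 °C, Ca2+ signal recorded 42 min. Data as % of heat response; IC50 from dose curve; n = 4−10.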

[2] = molecular target: T1, Transient receptor potential cation channel subfamily V member 1; experiment: Competitive antagonist activity at human brain TRPV1 expressed in HEK293T cells assessed as inhibition of CAP-induced intracellular Ca2+ influx at 50 uM preincubated for 3 mins followed by CAP challenge measured after 10 mins of post compound washout; type: cell-based; details: HEK-293T
Outline: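 hTRPV1-HEK293T cells incubated 3 min with 50 μM compound, washed six times with buffer, kept 10 min at 37 °C in dark, then challenged with 0.01 μM capsaicin; Fluo-4 Ca2+ read-out as % of 10 μM capsaicin.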

[3] = molecular target: T2, Transient receptor potential cation channel subfamily V member 3 (Homo sapiens) (UniProt Q8NET8); experiment: Antagonist activity at human TRPV3 expressed in HEK293T cells assessed as menthol-induced intracellular Ca2+ influx at 100 uM by Fluo-4 AM staining-based fluorescence analysis; type: cell-based; details: HEK-293T
T2 sequence (whole entry): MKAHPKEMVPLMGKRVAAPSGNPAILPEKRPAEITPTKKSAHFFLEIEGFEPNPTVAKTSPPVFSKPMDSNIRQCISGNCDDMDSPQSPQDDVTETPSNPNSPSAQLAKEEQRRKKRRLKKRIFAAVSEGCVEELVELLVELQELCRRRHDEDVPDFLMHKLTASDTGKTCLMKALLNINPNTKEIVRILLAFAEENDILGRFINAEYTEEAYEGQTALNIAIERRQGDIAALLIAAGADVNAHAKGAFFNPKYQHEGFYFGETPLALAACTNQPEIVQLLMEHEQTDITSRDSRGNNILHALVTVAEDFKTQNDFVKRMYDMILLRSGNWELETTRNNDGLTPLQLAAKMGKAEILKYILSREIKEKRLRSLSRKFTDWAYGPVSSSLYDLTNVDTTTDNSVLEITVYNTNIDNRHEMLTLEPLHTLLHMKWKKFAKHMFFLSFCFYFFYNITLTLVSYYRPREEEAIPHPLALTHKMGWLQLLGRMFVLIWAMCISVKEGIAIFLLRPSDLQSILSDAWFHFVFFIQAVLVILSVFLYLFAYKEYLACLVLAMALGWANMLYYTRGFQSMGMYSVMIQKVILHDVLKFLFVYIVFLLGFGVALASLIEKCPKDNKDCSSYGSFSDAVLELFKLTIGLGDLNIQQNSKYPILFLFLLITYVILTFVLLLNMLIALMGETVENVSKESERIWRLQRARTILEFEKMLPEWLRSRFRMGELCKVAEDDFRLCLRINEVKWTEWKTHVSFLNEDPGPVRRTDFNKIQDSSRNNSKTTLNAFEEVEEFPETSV
Outline: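 hTRPV3 transiently expressed in HEK293T; loading and assay at 25 °C, Fluo-4 with probenecid buffer pH 7.4. Agonist 100 and 300 μM menthol, 5 μM ruthenium red as reference; 100 μM compound alone or pretreated 3 min. Data as % of 1000 μM menthol.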

[4] = molecular target: T3, Transient receptor potential cation channel subfamily V member 2 (Homo sapiens) (UniProt Q9Y5S1); experiment: Antagonist activity at human TRPV2 expressed in HEK293T cells assessed as LPC-induced intracellular Ca2+ influx at 100 uM by Fluo-4 AM staining-based fluorescence analysis; type: cell-based; details: HEK-293T
T3 sequence (whole entry): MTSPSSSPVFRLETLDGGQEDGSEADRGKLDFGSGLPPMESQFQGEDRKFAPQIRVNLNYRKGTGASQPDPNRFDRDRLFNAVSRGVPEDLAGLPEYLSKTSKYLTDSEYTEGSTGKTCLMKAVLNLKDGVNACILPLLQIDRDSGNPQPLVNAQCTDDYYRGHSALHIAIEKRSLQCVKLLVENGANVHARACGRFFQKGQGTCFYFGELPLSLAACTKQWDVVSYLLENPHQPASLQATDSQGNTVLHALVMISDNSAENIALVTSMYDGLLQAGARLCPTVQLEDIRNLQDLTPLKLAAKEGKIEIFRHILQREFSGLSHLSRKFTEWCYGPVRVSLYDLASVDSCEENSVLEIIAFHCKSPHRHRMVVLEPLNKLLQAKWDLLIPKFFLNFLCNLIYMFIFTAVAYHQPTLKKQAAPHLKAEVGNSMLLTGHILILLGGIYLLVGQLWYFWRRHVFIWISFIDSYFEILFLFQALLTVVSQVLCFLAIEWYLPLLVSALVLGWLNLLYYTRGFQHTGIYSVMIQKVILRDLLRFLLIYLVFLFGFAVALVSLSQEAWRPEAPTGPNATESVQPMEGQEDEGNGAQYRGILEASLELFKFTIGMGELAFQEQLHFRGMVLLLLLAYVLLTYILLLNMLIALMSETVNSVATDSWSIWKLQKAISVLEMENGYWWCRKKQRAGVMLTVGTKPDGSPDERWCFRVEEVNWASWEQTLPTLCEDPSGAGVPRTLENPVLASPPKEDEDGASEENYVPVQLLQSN
Outline: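 hTRPV2 transiently transfected into HEK293T, seeded 6 h after transfection and used 18 h later. Fluo-4 loading in probenecid-free buffer, 37 °C. Agonist 30 and 40 μM LPC; ruthenium red 5 μM as reference blocker; 100 μM compound given alone or pretreated 3 min. Read-out ΔF/F0 (%).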

[5] = molecular target: T1, Transient receptor potential cation channel subfamily V member 1; experiment: Antagonist activity at human brain TRPV1 expressed in HEK293T cells assessed as CAP-induced intracellular Ca2+ influx at 100 uM by Fluo-4 AM staining-based fluorescence analysis; type: cell-based; details: HEK-293T
Outline: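 Stable hTRPV1 in HEK293T (G418 selected), Fluo-4 loaded, 37 °C. 100 μM compound alone, or pretreated 3 min before 0.01 μM capsaicin; 10 μM BCTC reference. Data as % of 10 μM capsaicin.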

[6] = molecular target: Transient receptor potential cation channel subfamily M member 8 (Mus musculus, UniProt Q8R4D5); experiment: Competitive antagonist at TRPM8 isolated from mouse dorsal root ganglion cells expressed in HEK T-REx cells assessed as inhibition of menthol-induced intracellular Ca2+ influx by Schlid plot analysis
Chain of Transient receptor potential cation channel subfamily M member 8 (Q8R4D5 whole entry): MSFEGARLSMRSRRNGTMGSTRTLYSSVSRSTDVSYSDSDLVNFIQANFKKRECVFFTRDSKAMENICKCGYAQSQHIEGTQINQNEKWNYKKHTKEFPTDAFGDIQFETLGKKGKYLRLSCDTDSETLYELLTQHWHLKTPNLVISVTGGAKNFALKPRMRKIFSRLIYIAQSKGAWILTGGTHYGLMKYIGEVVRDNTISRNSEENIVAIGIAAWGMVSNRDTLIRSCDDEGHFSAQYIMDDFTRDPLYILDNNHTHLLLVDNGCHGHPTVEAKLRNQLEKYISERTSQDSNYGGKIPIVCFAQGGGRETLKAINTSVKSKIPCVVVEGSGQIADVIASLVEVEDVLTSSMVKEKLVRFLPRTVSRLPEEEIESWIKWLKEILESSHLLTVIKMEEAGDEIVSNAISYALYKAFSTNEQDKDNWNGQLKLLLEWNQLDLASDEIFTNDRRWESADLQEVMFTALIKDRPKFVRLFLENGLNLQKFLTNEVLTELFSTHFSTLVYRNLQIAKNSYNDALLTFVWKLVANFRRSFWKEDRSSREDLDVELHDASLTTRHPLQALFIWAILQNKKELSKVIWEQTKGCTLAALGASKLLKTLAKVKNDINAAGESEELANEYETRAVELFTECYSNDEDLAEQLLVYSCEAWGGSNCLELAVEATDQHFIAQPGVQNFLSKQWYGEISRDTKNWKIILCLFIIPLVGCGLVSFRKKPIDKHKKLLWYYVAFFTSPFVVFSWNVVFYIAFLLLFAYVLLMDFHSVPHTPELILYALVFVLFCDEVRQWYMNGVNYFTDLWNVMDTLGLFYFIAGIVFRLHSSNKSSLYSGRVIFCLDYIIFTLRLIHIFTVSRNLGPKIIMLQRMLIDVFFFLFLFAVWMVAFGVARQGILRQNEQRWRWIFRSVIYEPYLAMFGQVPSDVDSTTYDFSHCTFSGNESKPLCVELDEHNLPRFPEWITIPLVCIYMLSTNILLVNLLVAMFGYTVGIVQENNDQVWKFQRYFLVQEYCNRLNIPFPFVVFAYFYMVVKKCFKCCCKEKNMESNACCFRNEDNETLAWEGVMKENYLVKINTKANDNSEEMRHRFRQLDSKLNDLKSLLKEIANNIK

[7] = molecular target: Transient receptor potential cation channel subfamily M member 8 (Mus musculus) (UniProt Q8R4D5); details: Dorsal root ganglion, HEK T-REx, 100 uM
Chain of Transient receptor potential cation channel subfamily M member 8 (Mus musculus) (Q8R4D5 whole entry): as above

[8] = molecular target: Transient receptor potential cation channel subfamily M member 8 (Mus musculus) (UniProt Q8R4D5); details: Dorsal root ganglion, HEK T-REx, 3 to 30 uM
[9] = molecular target: Transient receptor potential cation channel subfamily M member 8 (Mus musculus) (UniProt Q8R4D5); details: Dorsal root ganglion, HEK T-REx, 3 to 30 uM; remark: listed apart in the source

T1 sequence (Q8NER1 whole entry): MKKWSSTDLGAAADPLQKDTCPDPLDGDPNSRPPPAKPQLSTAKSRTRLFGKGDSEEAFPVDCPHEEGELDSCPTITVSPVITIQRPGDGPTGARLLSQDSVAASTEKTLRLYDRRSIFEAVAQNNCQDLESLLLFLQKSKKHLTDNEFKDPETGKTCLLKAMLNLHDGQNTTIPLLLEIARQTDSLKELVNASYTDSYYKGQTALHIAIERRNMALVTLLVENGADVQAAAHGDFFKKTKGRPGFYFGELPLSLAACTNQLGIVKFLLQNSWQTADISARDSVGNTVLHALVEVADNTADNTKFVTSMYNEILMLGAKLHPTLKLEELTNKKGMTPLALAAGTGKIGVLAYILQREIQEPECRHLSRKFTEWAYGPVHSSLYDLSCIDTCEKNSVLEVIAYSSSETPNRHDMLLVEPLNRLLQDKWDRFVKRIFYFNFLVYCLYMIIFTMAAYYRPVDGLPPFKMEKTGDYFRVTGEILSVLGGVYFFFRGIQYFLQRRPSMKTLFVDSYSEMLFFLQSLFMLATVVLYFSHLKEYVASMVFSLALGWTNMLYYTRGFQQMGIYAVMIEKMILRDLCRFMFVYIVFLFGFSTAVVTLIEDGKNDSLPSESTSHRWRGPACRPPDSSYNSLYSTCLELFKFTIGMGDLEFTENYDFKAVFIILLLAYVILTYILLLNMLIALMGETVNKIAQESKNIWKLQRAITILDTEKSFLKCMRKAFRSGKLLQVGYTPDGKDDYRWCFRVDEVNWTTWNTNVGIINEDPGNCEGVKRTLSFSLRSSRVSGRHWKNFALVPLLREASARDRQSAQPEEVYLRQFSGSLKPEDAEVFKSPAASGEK

CC[C@H]1C[C@@H]2CN3CCc4c([nH]c5ccc(OC)cc45)[C@](C(=O)OC)(C2)[C@H]13 [VOACANGINE]
IC50 [1]: 24 µM
inhibition ([1]; HEK-293T): Dose-dependent effect
inhibition [2]: inactive
Activity [3]: inactive
Activity [4]: inactive
Activity [5]: Active
Kb [6]: 7.94 µM
inhibition [7]: Active
inhibition [8]: Active
inhibition [9]: inactive
